Active and inactive are the calls of the source. The rule behind the calls is not given here.
How the values were obtained:
[1] = biological target: LIM domain kinase 1 (Mus musculus) (UniProt P53668); assay: Ex vivo inhibition of LIMK in hippocampus of mouse assessed as reduction in p-cofilin level at 3 uM incubated for 30 mins by Western blot analysis; assay type: functional
Procedure, shortened: (§1)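 Acute hippocampal slices from P7–9 WT and Fmr1 KO mice, incubated with vehicle (DMSO) or 3 μM LIMK inhibitor. p-Cofilin and total cofilin measured by Western blot and expressed as a p-cofilin/cofilin ratio. n = 2–4 animals per group. Significance by one-way ANOVA with Dunnett's multiple comparisons test.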

[2] = biological target: LIM domain kinase 1 (Mus musculus) (UniProt P53668); assay: Ex vivo inhibition of LIMK in hippocampus of Fmr1 KO mouse model of FXS assessed as reduction in p-cofilin level at 3 uM incubated for 30 mins by Western blot analysis; assay type: functional; procedure, shortened: as §1
[3] = Drug concentration in plasma of CD-1 mouse at 30 mg/kg/day, ip treated daily for 28 days; assay type: ADME, organism-based; conditions: time 28 day
Cytochrome P450 1A2 = biological target: T1, Cytochrome P450 1A2 (Homo sapiens, UniProt P05177); assay: Inhibition of CYP1A2 (unknown origin); assay type: ADME, microsomes, Liver, Microsome
T1 sequence (P05177 whole entry): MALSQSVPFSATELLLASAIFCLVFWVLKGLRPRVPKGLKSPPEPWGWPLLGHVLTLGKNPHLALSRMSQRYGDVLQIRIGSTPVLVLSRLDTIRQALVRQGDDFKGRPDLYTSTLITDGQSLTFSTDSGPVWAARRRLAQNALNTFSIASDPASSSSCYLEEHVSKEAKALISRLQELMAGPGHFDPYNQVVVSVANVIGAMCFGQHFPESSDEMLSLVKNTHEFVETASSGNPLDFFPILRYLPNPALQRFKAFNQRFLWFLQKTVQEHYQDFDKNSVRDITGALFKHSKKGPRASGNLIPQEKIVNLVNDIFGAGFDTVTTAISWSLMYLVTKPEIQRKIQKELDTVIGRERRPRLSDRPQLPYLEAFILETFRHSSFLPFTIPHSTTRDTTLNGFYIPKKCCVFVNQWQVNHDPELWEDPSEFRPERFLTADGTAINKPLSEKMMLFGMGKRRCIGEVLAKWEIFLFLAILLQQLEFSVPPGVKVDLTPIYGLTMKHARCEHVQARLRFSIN

Cytochrome P450 2C19 = Cytochrome P450 2C19 (Homo sapiens, UniProt P33261); assay: Inhibition of CYP2C19 (unknown origin); assay type: ADME, microsomes, Liver, Microsome
Chain of Cytochrome P450 2C19 (P33261 whole entry): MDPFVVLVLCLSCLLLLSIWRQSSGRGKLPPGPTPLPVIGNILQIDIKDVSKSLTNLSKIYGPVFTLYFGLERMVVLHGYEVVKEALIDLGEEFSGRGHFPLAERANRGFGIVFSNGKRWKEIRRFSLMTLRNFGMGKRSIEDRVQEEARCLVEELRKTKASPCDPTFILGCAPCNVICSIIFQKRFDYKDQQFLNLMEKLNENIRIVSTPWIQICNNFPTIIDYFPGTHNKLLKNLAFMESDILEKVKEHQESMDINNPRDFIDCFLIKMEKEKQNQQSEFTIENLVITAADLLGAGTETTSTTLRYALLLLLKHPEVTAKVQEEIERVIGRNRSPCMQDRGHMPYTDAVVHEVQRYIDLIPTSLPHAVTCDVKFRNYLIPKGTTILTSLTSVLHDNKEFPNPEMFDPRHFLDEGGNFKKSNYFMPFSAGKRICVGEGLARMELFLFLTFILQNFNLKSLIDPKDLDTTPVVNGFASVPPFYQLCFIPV

Cytochrome P450 2D6 = Cytochrome P450 2D6 (Homo sapiens, UniProt P10635); assay: Inhibition of CYP2D6 (unknown origin); assay type: ADME, microsomes, Liver, Microsome
Chain of Cytochrome P450 2D6 (P10635 whole entry): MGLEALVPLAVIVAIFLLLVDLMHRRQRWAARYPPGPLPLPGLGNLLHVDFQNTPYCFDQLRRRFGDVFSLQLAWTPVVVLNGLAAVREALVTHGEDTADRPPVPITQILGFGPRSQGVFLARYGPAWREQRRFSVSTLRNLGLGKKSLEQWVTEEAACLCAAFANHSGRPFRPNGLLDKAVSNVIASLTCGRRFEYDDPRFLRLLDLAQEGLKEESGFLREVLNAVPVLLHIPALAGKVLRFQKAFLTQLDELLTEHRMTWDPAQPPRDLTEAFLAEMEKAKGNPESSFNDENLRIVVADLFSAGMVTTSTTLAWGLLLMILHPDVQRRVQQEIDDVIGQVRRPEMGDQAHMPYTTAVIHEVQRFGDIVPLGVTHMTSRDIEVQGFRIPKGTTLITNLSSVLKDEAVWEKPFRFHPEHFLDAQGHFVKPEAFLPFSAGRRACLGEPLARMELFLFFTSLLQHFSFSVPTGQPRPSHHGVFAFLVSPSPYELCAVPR

[4] = Toxicity in CD-1 mouse assessed as body weight change at 30 mg/kg/day, ip treated daily for 28 days; assay type: organism-based; conditions: in vivo, 672 h, time 28 day
Procedure, shortened: (§2)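 Male CD-1 mice, 6 weeks old at start, dosed with vehicle or 30 mg/kg/day i.p. once daily for 28 days, followed by a 2-week treatment-free recovery. Endpoints: body weight, food consumption, clinical signs, macro- and microscopic pathology, and organ weights (male sexual organs) after […] of dosing and after recovery. Data given as mean ± SEM.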

[5] = Toxicity in CD-1 mouse assessed as effect on food consumption at 30 mg/kg/day, ip treated daily for 28 days; assay type: organism-based; conditions: in vivo, 672 h, time 28 day; procedure, shortened: as §2
[6] = Toxicity in CD-1 mouse assessed as adverse clinical signs at 30 mg/kg/day, ip treated daily for 28 days; assay type: organism-based; conditions: in vivo, 672 h, time 28 day; procedure, shortened: as §2
[7] = Toxicity in CD-1 mouse assessed as adverse macroscopic findings at 30 mg/kg/day, ip treated daily for 28 days; assay type: organism-based; conditions: in vivo, 672 h, time 28 day; procedure, shortened: as §2
[8] = Toxicity in CD-1 mouse assessed as adverse microscopic findings at 30 mg/kg/day, ip treated daily for 28 days; assay type: organism-based; conditions: in vivo, 672 h, time 28 day; procedure, shortened: as §2
[9] = Toxicity in CD-1 mouse assessed as change in epididymis weight at 30 mg/kg/day, ip treated daily for 28 days; assay type: organism-based; conditions: in vivo, 672 h, time 28 day; procedure, shortened: as §2
[10] = Toxicity in CD-1 mouse assessed as change in prostate weight at 30 mg/kg/day, ip treated daily for 28 days; assay type: organism-based; conditions: in vivo, 672 h, time 28 day; procedure, shortened: as §2
[11] = Toxicity in CD-1 mouse assessed as change in testis weight at 30 mg/kg/day, ip treated daily for 28 days; assay type: organism-based; conditions: in vivo, 672 h, time 28 day; procedure, shortened: as §2
[12] = Toxicity in CD-1 mouse assessed as change in seminal vesicle weight at 30 mg/kg/day, ip treated daily for 28 days; assay type: organism-based; conditions: in vivo, 672 h, time 28 day; procedure, shortened: as §2
[13] = Toxicity in CD-1 mouse assessed as inflammatory cell infiltration in epididymis at 30 mg/kg/day, ip treated daily for 28 days measured after 14 days of recovery period; assay type: organism-based; conditions: in vivo, 672 h, time 28 day; procedure, shortened: as §2
[14] = Drug concentration in brain of CD-1 mouse at 30 mg/kg/day, ip treated daily for 28 days; assay type: ADME, organism-based; conditions: time 28 day, read-out: Ct
[15] = Toxicity in CD-1 mouse assessed as drug tolerance at 30 mg/kg/day, ip treated daily for 28 days; assay type: organism-based; conditions: in vivo, 672 h, time 28 day; procedure, shortened: as §2

Chain of LIM domain kinase 1 (Mus musculus) (P53668 whole entry, the tested form may be a part): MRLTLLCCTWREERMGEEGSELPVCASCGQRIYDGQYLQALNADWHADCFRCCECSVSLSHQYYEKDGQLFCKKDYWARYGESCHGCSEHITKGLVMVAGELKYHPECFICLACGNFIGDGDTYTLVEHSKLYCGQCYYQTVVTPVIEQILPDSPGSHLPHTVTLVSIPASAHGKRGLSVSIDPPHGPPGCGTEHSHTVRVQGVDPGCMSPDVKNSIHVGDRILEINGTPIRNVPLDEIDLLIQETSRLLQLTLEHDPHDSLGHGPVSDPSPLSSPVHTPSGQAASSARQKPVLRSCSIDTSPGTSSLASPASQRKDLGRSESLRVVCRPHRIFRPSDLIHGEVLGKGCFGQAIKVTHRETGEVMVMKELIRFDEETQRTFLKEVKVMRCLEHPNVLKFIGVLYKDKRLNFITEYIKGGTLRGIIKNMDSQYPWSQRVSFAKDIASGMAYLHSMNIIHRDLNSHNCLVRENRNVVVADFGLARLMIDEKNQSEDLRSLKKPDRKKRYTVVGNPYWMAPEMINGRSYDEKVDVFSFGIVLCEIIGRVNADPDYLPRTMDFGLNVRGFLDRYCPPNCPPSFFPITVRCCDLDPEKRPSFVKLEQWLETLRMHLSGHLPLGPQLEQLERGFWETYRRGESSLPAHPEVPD

Row | inhibition [1] | inhibition [2] | SMILES | concentration at 672 h [3] [nM] | IC50 (Cytochrome P450 1A2) [µM] | IC50 (Cytochrome P450 2C19) [µM] | IC50 (Cytochrome P450 2D6) [µM] | Activity [4] | Activity [5] | Activity [6] | Activity [7] | Activity [8] | Activity [9] | Activity [10] | Activity [11] | Activity [12] | Activity [13] | concentration at 672 h [14] [nM] | Activity [15]
1 | Active | Active | Cc1c[nH]c2ncnc(-c3ccc(NC(=O)N(CCO)c4ccccc4)cc3)c12 | – | – | – | – | – | – | – | – | – | – | – | – | – | – | – | –
2 | – | – | O=C(c1ccc(S(=O)(=O)Nc2ccccc2)cc1)N(Cc1ccc(NCCO)cc1)CC1CC1 | 903 | > 25 | 11 | > 25 | Non-toxic | Non-toxic | Non-toxic | Non-toxic | Non-toxic | Non-toxic | Non-toxic | Non-toxic | Non-toxic | Non-toxic | 62 | Non-toxic
3 | Active | Active | CCn1c(=O)c(-c2ccc(Cl)cc2Cl)cc2cnc(Nc3ccc(N4CCNCC4)c(F)c3)nc21 | – | – | – | – | – | – | – | – | – | – | – | – | – | – | – | –
